# Assay results of several laboratories.
# Target: Cyclin-dependent kinase 18 (CDK18, Homo sapiens, UniProt Q07002)
SMILES,test,setting,remaining binding [%]
C[C@@H]1CCN(c2nccc(-c3cnn4ncccc34)n2)C1,binding,1 µM,100
NS(=O)(=O)c1cc(NC(=O)Cc2ccccc2)ccc1Oc1cccc(Cl)c1,"cell-free assay, competition with immobilised ligand",1 µM,100
CN1CCN(c2ccc(Nc3nccc(-c4cccc([N+](=O)[O-])c4)n3)cc2C(F)(F)F)CC1,binding,10 µM,56
CCC(=N\O)/C(C)=C/c1ccc(F)cc1,"cell-free assay, competition with immobilised ligand",1 µM,89
COc1cnc(Nc2cccc(S(N)(=O)=O)c2)nc1N1CCN(c2ccccc2)CC1,"binding, competition with immobilised ligand",1 µM,98
COc1ncc2cc3ccccc3nc2c1C#N,"cell-free assay, competition with immobilised ligand",5 µM,90
C[C@@H](c1ccc(-n2cnc3c(N)ncnc32)cc1)N1CCc2nn(C)c(Cc3ccccc3)c2C1=O,"binding, competition with immobilised ligand",0.1 µM,100
CN(c1ccnc(CNc2nc(Nc3ccc4c(c3)CC(=O)N4)ncc2C(F)(F)F)n1)S(C)(=O)=O,"cell-free assay, competition with immobilised ligand",1 µM,100
F[C@@H]1CCN(c2nccc(-c3cnn4ncccc34)n2)C1,binding,1 µM,86
O=C(NCC1CCOCC1)c1n[nH]cc1NC(=O)c1c(F)cccc1F,"binding, competition with immobilised ligand",1 µM,86
CNC(=O)[C@@H]1CC[C@@H](n2c(-c3ccc4cnccc4c3)nc3ccc(C(=O)NCc4cccc(C(N)=O)c4)cc32)C1,"binding, competition with immobilised ligand",1 µM,100
O=C(NCCCN1CCOCC1)c1ccc(Nc2ncc(Cl)c(-c3ccc(Cl)s3)n2)cc1,"binding, competition with immobilised ligand",1 µM,70
c1cnn2ncc(-c3ccnc(N4CCC45COC5)n3)c2c1,binding,1 µM,98
CNC(=O)Nc1ccc2c(c1)[C@@]1(CC2)OC(=O)N(CC(=O)N(Cc2ccc(F)cc2)[C@@H](C)C(F)(F)F)C1=O,"cell-free assay, competition with immobilised ligand",1 µM,100
O=C(c1ccc(Nc2nccc(-c3cc4ccccc4s3)n2)cc1)N1CCC(N2CCCC2)CC1,"binding, competition with immobilised ligand",1 µM,100
N[C@@H]1CCN(c2nccc(-c3cnn4ncccc34)n2)C1,binding,1 µM,100
NS(=O)(=O)c1cc(NC(=O)C2(c3ccccc3Cl)CC2)ccc1Oc1cccc(Cl)c1,"cell-free assay, competition with immobilised ligand",1 µM,69
CN(C)c1nccc(-c2cnn3ncccc23)n1,binding,1 µM,89
C[C@H](c1cccc(C#N)c1)n1cc(Cl)cc(C(N)=O)c1=N,"cell-free assay, competition with immobilised ligand",1 µM,100
O=C(c1ccc(Nc2ncc(Cl)c(-c3cc4ccccc4s3)n2)cc1)N1CCC(N2CCCC2)CC1,"binding, competition with immobilised ligand",1 µM,64
CCN1CCN(Cc2ccc(C(=O)Nc3ccc(C)c(Oc4ccc5c(c4)CC(=O)N5)c3)cc2C(F)(F)F)CC1,"binding, competition with immobilised ligand",1 µM,100
CN(C)c1nccc(-c2cnc3ncccn23)n1,binding,1 µM,100
CN(C)C(=O)Cn1cc(-c2nc(C3(c4ccc(-c5cnc(N)nc5)cc4)CC3)no2)cn1,"cell-free assay, competition with immobilised ligand",1 µM,83
